Assay results taken from PMC3902791 (Molecular imaging and biology : MIB : the official …, 2012).
Read-outs that look alike come from different tables or passages of the source.

Parameters: species or system human
Method in brief: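 Organ time–activity curves came from whole-body scan VOI data. These were fitted mono-exponentially in five animals; in the sixth, with two scans, a linear fit to the log values was used. Time-integrated activity coefficients were scaled by the ratio of body-mass-normalised human to CT-derived macaque organ masses. Intestinal values were split in thirds across small intestine, ULI and LLI. Organ doses (mSv/MBq) were computed per animal with the OLINDA/EXM 1.1 adult male model.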

O=C(O)C[18F] [^18F-FACE, ^18F-fluoroacetate]
Organ dose to adult human model, Breasts (Male, Mean±SD): 0.008±0.001 mSv/MBq
Organ dose to adult human model, Gallbladder wall (Male, Mean±SD): 0.027±0.008 mSv/MBq
Organ dose to adult human model, Heart wall (Male, Mean±SD): 0.031±0.010 mSv/MBq
Organ dose to adult human model, Kidneys (Male, Mean±SD): 0.037±0.008 mSv/MBq
Organ dose to adult human model, LLI wall (lower large intestine) (Male, Mean±SD): 0.091±0.031 mSv/MBq
Organ dose to adult human model, Liver (Male, Mean±SD): 0.040±0.026 mSv/MBq
Organ dose to adult human model, Lungs (Male, Mean±SD): 0.010±0.001 mSv/MBq
Organ dose to adult human model, Muscle (Male, Mean±SD): 0.010±0.001 mSv/MBq
Organ dose to adult human model, Osteogenic cells (Male, Mean±SD): 0.015±0.001 mSv/MBq
Organ dose to adult human model, Pancreas (Male, Mean±SD): 0.015±0.001 mSv/MBq
Organ dose to adult human model, Red marrow (Male, Mean±SD): 0.011±0.001 mSv/MBq
Organ dose to adult human model, Skin (Male, Mean±SD): 0.008±0.001 mSv/MBq
Organ dose to adult human model, Small intestine (Male, Mean±SD): 0.044±0.012 mSv/MBq
Organ dose to adult human model, Spleen (Male, Mean±SD): 0.012±0.001 mSv/MBq
Organ dose to adult human model, Stomach wall (Male, Mean±SD): 0.013±0.001 mSv/MBq
Organ dose to adult human model, Testes (Male, Mean±SD): 0.009±0.001 mSv/MBq
Organ dose to adult human model, Thymus (Male, Mean±SD): 0.010±0.001 mSv/MBq
Organ dose to adult human model, Thyroid (Male, Mean±SD): 0.009±0.001 mSv/MBq
Organ dose to adult human model, ULI wall (upper large intestine) (Male, Mean±SD): 0.068±0.021 mSv/MBq
Organ dose to adult human model, Urinary bladder wall (Male, Mean±SD): 0.025±0.015 mSv/MBq
estimated effective dose for an adult human (administration of 185–370 MBq): 3.90–7.81 mSv
radiation absorbed dose, intestines (adult male model): 0.0366–0.0745 mSv/MBq
Dose to adult human model, Total body (from animal 1, male): 0.012 mSv/MBq
ED effective dose, adult human model (from animal 1, male): 0.022 mSv/MBq
EDE effective dose equivalent, adult human model (from animal 1, male): 0.024 mSv/MBq
Organ dose to adult human model, Adrenals (from animal 1, male): 0.016 mSv/MBq
Organ dose to adult human model, Brain (from animal 1, male): 0.007 mSv/MBq
Organ dose to adult human model, Breasts (from animal 1, male): 0.008 mSv/MBq
Organ dose to adult human model, Gallbladder wall (from animal 1, male): 0.031 mSv/MBq
Organ dose to adult human model, Heart wall (from animal 1, male): 0.035 mSv/MBq
Organ dose to adult human model, Kidneys (from animal 1, male): 0.046 mSv/MBq
Organ dose to adult human model, LLI wall (lower large intestine) (from animal 1, male): 0.058 mSv/MBq
Organ dose to adult human model, Liver (from animal 1, male): 0.067 mSv/MBq
Organ dose to adult human model, Lungs (from animal 1, male): 0.011 mSv/MBq
Organ dose to adult human model, Muscle (from animal 1, male): 0.010 mSv/MBq
Organ dose to adult human model, Osteogenic cells (from animal 1, male): 0.014 mSv/MBq
Organ dose to adult human model, Pancreas (from animal 1, male): 0.016 mSv/MBq
Organ dose to adult human model, Red marrow (from animal 1, male): 0.011 mSv/MBq
Organ dose to adult human model, Skin (from animal 1, male): 0.007 mSv/MBq
Organ dose to adult human model, Small intestine (from animal 1, male): 0.031 mSv/MBq
Organ dose to adult human model, Spleen (from animal 1, male): 0.012 mSv/MBq
Organ dose to adult human model, Stomach wall (from animal 1, male): 0.013 mSv/MBq
Organ dose to adult human model, Testes (from animal 1, male): 0.009 mSv/MBq
Organ dose to adult human model, Thymus (from animal 1, male): 0.010 mSv/MBq
Organ dose to adult human model, Thyroid (from animal 1, male): 0.009 mSv/MBq
Organ dose to adult human model, ULI wall (upper large intestine) (from animal 1, male): 0.045 mSv/MBq
Organ dose to adult human model, Urinary bladder wall (from animal 1, male): 0.042 mSv/MBq
Dose to adult human model, Total body (from animal 2, male): 0.012 mSv/MBq
ED effective dose, adult human model (from animal 2, male): 0.025 mSv/MBq
EDE effective dose equivalent, adult human model (from animal 2, male): 0.027 mSv/MBq
Organ dose to adult human model, Adrenals (from animal 2, male): 0.014 mSv/MBq
Organ dose to adult human model, Brain (from animal 2, male): 0.007 mSv/MBq
Organ dose to adult human model, Breasts (from animal 2, male): 0.008 mSv/MBq
Organ dose to adult human model, Gallbladder wall (from animal 2, male): 0.033 mSv/MBq
Organ dose to adult human model, Heart wall (from animal 2, male): 0.038 mSv/MBq
Organ dose to adult human model, Kidneys (from animal 2, male): 0.032 mSv/MBq
Organ dose to adult human model, LLI wall (lower large intestine) (from animal 2, male): 0.096 mSv/MBq
Organ dose to adult human model, Liver (from animal 2, male): 0.041 mSv/MBq
